Results: PMC10676332 (Drugs in R&D, 2023)
Where two headings read alike, the source gives them in different places.

What was measured:
[1] = cited from earlier work
[2] = oral administration with food vs fasted; cited from earlier work
[3] = single 160 mg dose, fasted, cited from earlier work
Caco-2 = Caco-2 permeability assay; type: in vitro ADME; conditions: Caco-2, concentrations 2.00 to 50.0 µM
HCC78 cells = conditions: cited from earlier work
ALK = conditions: preclinical data; cited from earlier work
[4] = tested on: ROS1 wild-type and G2032R mutant xenograft models; conditions: cited from earlier work
[5] = Metabolism in human liver microsomes; type: in vitro ADME
In vitro solubility = type: physicochemical
[6] = tested on: BaF3 cells expressing ROS1 fusion wild-type and resistance mutants; conditions: cited from earlier work
[7] = type: in vivo, human; conditions: 160 mg single oral dose
In short: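 Healthy adults randomized 1:1 to fasted-fed or fed-fasted sequence, 14-day washout; ≥10-h overnight fast pre-dose, no drinking 1 h before to 2 h after, fasting 4 h post-dose. Plasma sampled pre-dose to 168 h, spun 1700g, 2–8 °C, 10 min, kept −70 °C; validated LC-MS/MS; non-compartmental parameters. Ln-transformed Cmax/AUC in linear mixed model; fed/fasted GMR with 90% CI, limits 0.80–1.25.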

[8] = target: wild-type and mutant ROS1; conditions: preclinical data; cited from earlier work
ALK-positive NSCLC = conditions: cited from earlier work; for Objective response rate (ORR): phase I; for IRC-assessed ORR: phase II
Safety assessment = type: in vivo, human
In short: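 Randomized crossover in healthy adults (fasted-fed or fed-fasted, 14-day washout). A TEAE counted any AE absent before dosing, or pre-existing and worsening in intensity or frequency after dosing. AEs graded; serious AEs and discontinuations recorded. Analysis set: every subject receiving at least one dose.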

[9] = oral 20–210 mg/day, ALK-positive NSCLC patients
[10] = 160 mg single dose, fed (high-fat meal)

CCc1cc2c(cc1N1CCC(N3CCOCC3)CC1)C(C)(C)c1[nH]c3cc(C#N)ccc3c1C2=O [alectinib]
BCS class ([1]; approved ALK and ROS1 TKIs): BCS class IV

Cc1cc(Nc2ncc(Cl)c(Nc3ccccc3S(=O)(=O)C(C)C)n2)c(OC(C)C)cc1C1CCNCC1 [ceritinib]
BCS class ([1]; approved ALK and ROS1 TKIs): BCS class IV
Effect of food on drug exposure / PK [2]: improved exposure
Effect of food on safety [2]: improved exposure and safety with food

C[C@@H](Oc1cc(-c2cnn(C3CCNCC3)c2)cnc1N)c1c(Cl)ccc(F)c1Cl [crizotinib]
BCS class ([1]; approved ALK and ROS1 TKIs): BCS class IV

C[C@H]1Oc2cc(cnc2N)-c2c(nn(C)c2C#N)CN(C)C(=O)c2ccc(F)cc21 [lorlatinib]
BCS class ([1]; approved ALK and ROS1 TKIs): BCS class IV

COc1cc(N2CCC(N3CCN(C)CC3)CC2)ccc1Nc1ncc(Cl)c(Nc2ccccc2P(C)(C)=O)n1 [brigatinib]
BCS class ([1]; approved ALK and ROS1 TKIs): BCS class I

CN1CCN(c2ccc(C(=O)Nc3n[nH]c4ccc(Cc5cc(F)cc(F)c5)cc34)c(NC3CCOCC3)c2)CC1 [entrectinib]
BCS class ([1]; approved ALK and ROS1 TKIs): BCS class II

Cc1cc(Nc2ncc(Cl)c(Nc3ccccc3S(=O)(=O)C(C)C)n2)c2c(c1C1CCN(C)CC1)C[C@@H](C)O2 [SAF-189s]
AUC0-∞, geometric mean (CV%) ([3]; nine patients): 1970 (30.0) ng·h/mL
Cmax, geometric mean (CV%) ([3]; nine patients): 41.9 (27.0) ng/mL
t½, geometric mean (CV%) ([3]; nine patients): 39.3 (25.6) h
Median tmax ([3]; patients): 3.0 h
BCS class ([1]; low solubility and low gastrointestinal permeability): class IV
Drug efflux (Caco-2): evidence of drug efflux
Permeability (Caco-2): low permeability
Inhibition of cell proliferation (HCC78 cells): potent inhibition
IC50 against ALK kinase activity (ALK): sub-nanomolar to nanomolar
Growth of xenograft models [4]: inhibited growth
Main metabolizing enzyme [5]: mainly metabolized by cytochrome P450 3A4 (CYP3A4)
Solubility (In vitro solubility; 0.1 mol/L hydrochloric acid, in vitro): slightly soluble
Solubility (In vitro solubility; pH 6.8, in vitro): poor solubility
Inhibition of cell proliferation [6]: potent inhibition
Effect of high-fat meal on the PK profile ([7]; fed vs fasted): minimal effect
Geometric mean ratio: fed/fasted, AUC0-t ([7]; n = 23): 105.1%
Geometric mean ratio: fed/fasted, AUC0-∞ ([7]; n = 23): 105.5%
Geometric mean ratio: fed/fasted, Cmax ([7]; n = 23): 109.1%
IC50 against wild-type and mutant ROS1 kinase activity [8]: sub-nanomolar to nanomolar
Anti-tumor efficacy (ALK-positive NSCLC; [9]): promising anti-tumor efficacy
Intracranial activity (ALK-positive NSCLC; [9]): had intracranial activity
Tolerability (ALK-positive NSCLC; oral 20–210 mg/day, fasted state, ALK-positive NSCLC patients): well tolerated
Objective response rate (ORR) (ALK-positive NSCLC; ALK inhibitor-naive subgroup (8/11)): 72.7%
Objective response rate (ORR) (ALK-positive NSCLC; all patients (28/45), oral 20–210 mg/day, fasted): 62.2%
Objective response rate (ORR) (ALK-positive NSCLC; brain metastases subgroup (17/27)): 63.0%
IRC-assessed ORR (ALK-positive NSCLC; ALK inhibitor-naive patients (95/104)): 91.3%
IRC-assessed ORR (ALK-positive NSCLC; all patients (116/150)): 77.3%
IRC-assessed ORR (ALK-positive NSCLC; brain metastases subgroup (50/71)): 70.4%
IRC-assessed ORR (ALK-positive NSCLC; crizotinib-pretreated group (17/26)): 65.4%
Tolerability of single doses (ALK-positive NSCLC; single doses of 160 mg, most AEs Grade 1 or 2): generally well tolerated
Incidence of TEAEs (Safety assessment; 160 mg single dose, fasted): 54.2%
Incidence of gastrointestinal disorders (Safety assessment; 160 mg single dose, fasted): 41.7%
Incidence of headache (Safety assessment; 160 mg single dose, fasted): 12.5%
Serious AEs (Safety assessment; 160 mg single dose, fasted and fed): no serious AEs were reported
Incidence of TEAEs (Safety assessment; [10]): 29.2%
Incidence of gastrointestinal disorders (Safety assessment; [10]): 4.2%
Incidence of headache (Safety assessment; [10]): 0.0%
Discontinuation of the study due to an AE (Safety assessment; 160 mg single dose, Grade 1 vomiting): Only one volunteer
Tolerability (Safety assessment; single doses of 160 mg, healthy volunteers): generally well tolerated
